We go through six compounds from article PMC8929370 (Pharmacology Research & Perspectives, 2022).

The target of test [1] is T1, human CB1 (Homo sapiens, UniProt P21554). Nature of the test: Inhibition of FSK-stimulated cAMP. Type of test: cell-based. The note with it: for Emax: HEK293, read-out: E MAX (±SEM), %; for Rank order efficacy: cAMP inhibition efficacy ranking.
Test [2] deals with human CB1 (hCB1) receptor (Homo sapiens, UniProt P21554). The test is classed as binding. The note with it: for Rank order (affinity): rank of pKi among EG-018 and 13 analogues.
Chain of human CB1 (hCB1) receptor (P21554 whole entry): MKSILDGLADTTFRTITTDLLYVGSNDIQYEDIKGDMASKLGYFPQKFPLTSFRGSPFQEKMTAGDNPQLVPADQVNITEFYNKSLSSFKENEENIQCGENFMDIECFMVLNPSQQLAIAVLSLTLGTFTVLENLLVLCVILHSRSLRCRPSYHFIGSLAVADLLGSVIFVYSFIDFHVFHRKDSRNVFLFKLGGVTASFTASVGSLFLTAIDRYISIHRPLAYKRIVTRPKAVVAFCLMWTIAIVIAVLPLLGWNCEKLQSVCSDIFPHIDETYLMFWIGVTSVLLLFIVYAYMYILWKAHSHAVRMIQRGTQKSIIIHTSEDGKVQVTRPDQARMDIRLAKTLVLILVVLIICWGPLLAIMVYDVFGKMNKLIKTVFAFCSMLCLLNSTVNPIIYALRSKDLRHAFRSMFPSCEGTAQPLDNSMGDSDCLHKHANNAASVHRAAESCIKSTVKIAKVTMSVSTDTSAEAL
The target in test [3] is T1, human CB1. Briefly: [35S]GTPγS binding in P2 membranes of HEK293 cells expressing hCB1. Type of test: biochemical. The note with it: for Rank order efficacy: [35S]-GTPγS efficacy ranking; for Emax: read-out: E MAX (±SEM), %. Background: GTPγS is a poorly hydrolysed GTP analogue; its binding reports G protein activation.
Test [4] addresses T1, human CB1. Briefly: Phospho-ERK AlphaLISA assay in 3HA-hCB1 HEK cells. The test is classed as cell-based. The note with it: 10 µM alone. The gist of the method:
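3HA-hCB1 HEK cells were plated at 2.5e4/well on poly-D-lysine-coated plates and serum-starved overnight after ~24 h in serum-free high-glucose DMEM with 1 mg/ml BSA. Drugs were made at 2x, prewarmed and dispensed in a 37°C waterbath, staggered so all stimulations ended together. The time course used 31.6 µM. Cells were lysed on ice and pERK read by AlphaLISA SureFire Ultra, in technical duplicate or quadruplicate.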
(In general: Bead proximity is the source of the signal in Alpha formats.)

T1 sequence (P21554 whole entry): as above

For the compound `O=C(c1ccc2c(c1)c1ccccc1n2CCCCCO)c1cccc2ccccc12` [Compound 045], at human CB1 [1], the midpoint of the response, the EC50, lay at 148 nM; the Emax worked out at 34.9%; the Rank order efficacy turned out to be 9. Further, in test [2], the Ki (usually the dissociation constant of the complex between target and ligand, obtained from inhibition or displacement) is 166 nM; the “Rank order (affinity)” value is 9. In addition, on human CB1 [3], the EC50 (commonly the concentration needed to bring the measured effect to its halfway point) is 257 nM, the Rank order efficacy is reported as 12 and the Emax came to 81.9%.
With `Cc1ccc(C(=O)c2ccc3c(c2)c2ccccc2n3CCN2CCOCC2)c2ccccc12` [Compound 141, (9-(2-(Morpholin-4-yl)ethyl)-9H-carbazol-3-yl)(4-methylnaphthalen-1-yl)methanone], on human CB1 [1], the EC50 is 83.2 nM, the Emax was found to be 38.7% and the Rank order efficacy amounted to 7. Also, in test [2], the Ki was 148 nM and the “Rank order (affinity)” value is listed as 8. Further, on human CB1 [3], the EC50 was 355 nM, the Rank order efficacy amounted to 8 and the Emax amounted to 106%.
In the case of `O=C(c1ccc2c(c1)c1ccccc1n2CCN1CCOCC1)c1cc2ccccc2[nH]1` [Compound 142, (9-(2-(Morpholin-4-yl)ethyl)-9H-carbazol-3-yl)(1H-indol-2-yl)methanone], at human CB1 [1], the EC50 is 1200 nM, the Emax came to 31.5% and the Rank order efficacy amounted to 13. Also, the “Rank order (affinity)” value in test [2] came to 14. Also, at human CB1 [3], the response was half-maximal at 6170 nM (EC50), the Rank order efficacy worked out at 6 and the Emax worked out at 123%.
With `O=C(c1ccc2c(c1)c1ccccc1n2CCN1CCOCC1)c1cc2ccccc2o1` [Compound 146, 1-Benzofuran-2-yl(9-(2-(morpholin-4-yl)ethyl)-9H-carbazol-3-yl)methanone], at human CB1 [1], the EC50 was 355 nM, the Emax was determined as 38.5% and the Rank order efficacy was found to be 8. In test [2], the Ki is 295 nM and the “Rank order (affinity)” value is 11.
With `O=C(c1ccc2c(c1)c1ccccc1n2CCN1CCOCC1)c1ccnc2ccccc12` [Compound 157, (9-(2-(Morpholin-4-yl)ethyl)-9H-carbazol-3-yl)(quinoline-4-yl)methanone], the “agonist response in pERK by compound alone” value on human CB1 [4] was “not driving an agonist response in pERK”. Moreover, at human CB1 [1], the EC50 was 91.2 nM, the Emax worked out at 13.1% and the Rank order efficacy worked out at 14. The “right-shift in the potency of the CP55940 response (cAMP)” value on human CB1 [1] (10 µM antagonist, E MAX not reduced) is “approximately 1 log unit”. For the same compound, in test [2], the Ki is 589 nM and the “Rank order (affinity)” value came out at 13. On human CB1 [3], the EC50 is 257 nM, the Rank order efficacy is reported as 10 and the Emax came to 88.2%.
As for `O=C(NN1CCCCC1)c1nn(-c2ccc(Cl)cc2Cl)c2c1CCCc1cc(Cl)ccc1-2` [NESS‐0327, reference compound], the “inverse agonism in cAMP assay” value on human CB1 [1] (concentration-response, compared to SR141716A) is reported as “approximately equivalent inverse agonism to SR141716A”.
